Experimental findings from ChEMBL document CHEMBL4177758, “Rational Drug Design of Topically Administered Caspase 1 Inhibitors for the Treatment of Inflammatory Acne” (J Med Chem, 2018) are described below.

Structures are written as SMILES.

In data set [1] the target is T1, Caspase-3 (Homo sapiens, UniProt P42574).
T1 sequence (P42574 whole entry): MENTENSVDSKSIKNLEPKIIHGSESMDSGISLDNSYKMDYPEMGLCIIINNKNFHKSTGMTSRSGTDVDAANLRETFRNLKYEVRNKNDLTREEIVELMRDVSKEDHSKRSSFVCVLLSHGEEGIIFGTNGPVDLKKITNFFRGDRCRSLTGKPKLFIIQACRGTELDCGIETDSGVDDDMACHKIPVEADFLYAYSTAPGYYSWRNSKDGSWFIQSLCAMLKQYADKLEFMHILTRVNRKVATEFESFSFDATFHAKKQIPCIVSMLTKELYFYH
The data set is described as follows: Inhibition of human recombinant caspase-3 using Ac-DEVD-AMC as substrate at Km after 20 mins by fluorescence assay. An outline of the steps:
(§1)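 Human recombinant caspases in pH 7.4 HEPES buffer (100 mM NaCl, 0.1% CHAPS, 1 mM EDTA, 10% glycerol, 10 mM DTT), each with its own AMC substrate at a final concentration equal to its Km. Compounds tested at 10 000–0.04 nM in 1% DMSO. Enzyme level is set to convert under 20% of substrate in 20 min, or 2 h depending on activity, at room temperature. AMC read at 340/450 nm; IC50 from a four-parameter logistic fit.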

The target of data set [2] is T2, Caspase-1 (Homo sapiens, UniProt P29466).
T2 sequence (P29466 whole entry): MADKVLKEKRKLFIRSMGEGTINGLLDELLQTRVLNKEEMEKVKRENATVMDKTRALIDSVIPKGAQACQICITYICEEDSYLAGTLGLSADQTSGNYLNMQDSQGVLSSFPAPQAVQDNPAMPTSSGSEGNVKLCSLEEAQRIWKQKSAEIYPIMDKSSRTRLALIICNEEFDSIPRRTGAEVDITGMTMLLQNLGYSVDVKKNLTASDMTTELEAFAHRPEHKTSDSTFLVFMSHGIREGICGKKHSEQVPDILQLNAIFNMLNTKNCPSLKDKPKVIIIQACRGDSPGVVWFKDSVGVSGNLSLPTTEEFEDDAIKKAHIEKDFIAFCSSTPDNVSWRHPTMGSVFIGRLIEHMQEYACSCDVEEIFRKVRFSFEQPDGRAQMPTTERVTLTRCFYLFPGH
In words: Inhibition of caspase-1 in human THP1 cells assessed as decrease in LPS-induced IL-1beta secretion after overnight incubation by sandwich immunoassay. The class given is cell-based.

Data set [3] is described as follows: Cmax in mouse dermis at 0.1 umol/cm'2 administered topically. The class given is ADME, tissue-based. Conditions: topical or ocular. An outline of the steps: (§2)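 Mouse PK after one topical application of 0.1 μmol/cm², given as a 10 mM solution in PG/EtOH 3/7. Cmax is reported in μM for dermis and for plasma.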
A short description of data set [4]: Phototoxicity in NHEK assessed as decrease in cell viability after 24 hrs in presence of UV light by neutral red uptake assay. Conditions: human. An outline of the steps:
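Keratinocyte neutral red uptake assay adapted from the OECD 432 3T3 NRU test. Cells are irradiated with a simulated daily UV dose of 6 J/cm², and viability is read after 24 h exposure to compound.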

In data set [5] the target is T3, Caspase-5 (Homo sapiens, UniProt P51878).
T3 sequence (P51878 whole entry): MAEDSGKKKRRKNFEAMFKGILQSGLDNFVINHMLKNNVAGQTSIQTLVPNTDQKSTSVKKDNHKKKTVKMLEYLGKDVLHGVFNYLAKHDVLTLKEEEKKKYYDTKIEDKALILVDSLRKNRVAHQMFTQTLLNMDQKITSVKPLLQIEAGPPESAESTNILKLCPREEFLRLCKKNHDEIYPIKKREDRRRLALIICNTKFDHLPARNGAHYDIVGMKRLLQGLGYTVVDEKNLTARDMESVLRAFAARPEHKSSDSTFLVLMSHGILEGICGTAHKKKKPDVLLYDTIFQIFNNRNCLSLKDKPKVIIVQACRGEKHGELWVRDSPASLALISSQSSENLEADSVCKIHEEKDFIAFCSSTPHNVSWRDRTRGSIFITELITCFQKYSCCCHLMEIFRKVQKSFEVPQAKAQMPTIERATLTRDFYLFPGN
The data set is described as follows: Inhibition of human recombinant caspase-5 using AC-WEHD-AMC as substrate at Km after 20 mins by fluorescence assay. In outline:
as §1

Data set [6] addresses T4, Caspase-7 (Homo sapiens, UniProt P55210).
T4 sequence (P55210 whole entry): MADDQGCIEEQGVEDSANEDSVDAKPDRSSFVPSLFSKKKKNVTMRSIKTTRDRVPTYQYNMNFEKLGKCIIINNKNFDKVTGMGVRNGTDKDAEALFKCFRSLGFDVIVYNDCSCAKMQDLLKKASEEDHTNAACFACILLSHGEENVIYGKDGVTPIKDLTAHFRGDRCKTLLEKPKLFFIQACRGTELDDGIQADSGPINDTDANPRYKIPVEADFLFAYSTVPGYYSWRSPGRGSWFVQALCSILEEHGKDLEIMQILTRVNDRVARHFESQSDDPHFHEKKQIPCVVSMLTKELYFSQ
In words: Inhibition of human recombinant caspase-7 using Ac-DEVD-AMC as substrate at Km after 20 mins by fluorescence assay. An outline of the steps: as §1

A short description of data set [7]: Drug uptake in human dermis at 0.2 umol/cm'2 administered topically. Conditions: topical_or_ocular, read-out: Drug uptake. The class given is ADME, tissue-based. In outline:
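Cryogenically preserved human skin explant given one topical application of 0.2 μmol/cm² from a 40 mM PG/EtOH 3/7 solution. Dermis concentration is reported in μM.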

For data set [8], the target named is T5, Caspase-6 (Homo sapiens, UniProt P55212).
T5 sequence (P55212 whole entry): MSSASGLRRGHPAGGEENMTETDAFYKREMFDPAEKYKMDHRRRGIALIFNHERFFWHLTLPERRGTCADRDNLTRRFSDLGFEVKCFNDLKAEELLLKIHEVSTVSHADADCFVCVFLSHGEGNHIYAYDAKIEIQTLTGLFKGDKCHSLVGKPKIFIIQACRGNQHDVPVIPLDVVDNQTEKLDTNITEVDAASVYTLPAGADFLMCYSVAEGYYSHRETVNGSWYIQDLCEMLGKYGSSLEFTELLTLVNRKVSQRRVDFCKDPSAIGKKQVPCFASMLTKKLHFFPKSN
In words: Inhibition of human recombinant caspase-6 using Ac-VEID-AMC as substrate at Km after 20 mins by fluorescence assay. An outline of the steps: as §1

Data set [9] deals with T2, Caspase-1. The data set is described as follows: Inhibition of caspase-1 in human monocyte-derived macrophages assessed as decrease in LPS-induced IL-1beta secretion after 24 hrs by sandwich immunoassay. In outline:
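Cryopreserved human peripheral blood monocytes are cultured 10 days at 37 °C in RPMI with 10% heat-inactivated FBS and 100 ng/mL GM-CSF to give M1 macrophages. Cells are then stimulated with LPS 10 µg/mL plus IFNγ 20 ng/mL and treated with compound serial dilutions (10000–0.04 nM, 0.1% DMSO).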

Data set [10] in a line: Chemical stability in 96% ethanol assessed as parent compound recovery at 23 degC after 3 months. In kind it is physicochemical. Conditions: read-out: Drug recovery. In outline: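 Compounds bearing the aspartyl aldehyde warhead are held in 96% ethanol at 23 °C and assayed as percent of parent compound recovered. Readings taken after 4 weeks are projected to 12 weeks with best-fit kinetic-order equations. Tautomers and potential stereoisomers are counted as parent.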

Data set [11] in a line: Cmax in mouse plasma at 0.1 umol/cm'2 administered topically. Conditions: topical or ocular. In outline: as §2
Data set [12] in a line: Intrinsic clearance in human hepatocytes assessed per 10^6 cells. The class given is ADME, cell-based, Hepatocyte. Conditions: read-out: CLH.
A short description of data set [13]: Lipophilicity, log D of the compound at pH 6.5 by chromatographic method. In kind it is physicochemical. Conditions: buffer. An outline of the steps: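 Chromatographic lipophilicity at pH 6.5, converted to ChromLogD = CHI × 0.0857 − 2.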
In data set [14] the target is Caspase-8 (Homo sapiens, UniProt Q14790). In words: Inhibition of human recombinant caspase-8 using Ac-IETD-AMC as substrate at Km after 20 mins by fluorescence assay. An outline of the steps:
as §1

Data set [15] deals with T2, Caspase-1. The data set is described as follows: Inhibition of human recombinant caspase-1 using AC-WEHD-AMC as substrate at Km after 20 mins by fluorescence assay. Conditions: read-out: IC50.

Chain of Caspase-8 (Q14790 217-374 limits assumed): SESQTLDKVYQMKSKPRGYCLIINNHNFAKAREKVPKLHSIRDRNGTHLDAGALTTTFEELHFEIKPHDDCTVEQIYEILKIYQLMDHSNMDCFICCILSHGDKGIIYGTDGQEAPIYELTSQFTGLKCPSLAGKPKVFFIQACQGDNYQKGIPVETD
Chain of Caspase-8 (Q14790 385-479 limits assumed): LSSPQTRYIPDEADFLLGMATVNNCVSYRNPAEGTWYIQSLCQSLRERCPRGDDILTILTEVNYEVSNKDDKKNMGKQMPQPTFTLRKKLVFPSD

As to `Cc1cc(Nc2ccc3ccccc3c2)ccc1C(=O)Nc1cn(C(C)C)c(=O)n(C2(C(=O)N[C@H]3CC(=O)OC3O)CC2)c1=O` (stereo not given in full), the IC50 in data set [1] is > 10000 nM; in data set [2], 38 nM; in data set [5], 2980 nM; in data set [6], > 10000 nM; in [8], > 10000 nM; in [9], 160 nM. The IC50 in data set [14] was > 10000 nM; in [15] it was 9.8 nM. In addition, the Cmax worked out at 4.2 µM in [3] and 0.0013 µM in data set [11]. For the same molecule, the Activity entry in data set [4] is listed as “Non-Toxic”. For the same molecule, in [7], the concentration was determined as 4.5 µM. In addition, the remaining at 2191.5 h in data set [10] was found to be 100%. The hepatocyte CLint in data set [12] was 9.8 µL/min/1e6 cells. The chromatographic logD in data set [13] worked out at 3.7.

By IC50 is commonly meant the concentration at which inhibition is half-maximal. As a reminder, the Cmax is the maximum level reached in the sampled fluid or tissue. The term chromatographic logD denotes a lipophilicity value derived from retention on a column.
